Here are results for 22 molecules from ChEMBL document CHEMBL1131259, “Synthesis and evaluation of diphenyl phosphonate esters as inhibitors of the trypsin-like granzymes A and K and mast cell tryptase” (J Med Chem, 1998).

The target in assay [1] is T1, Granzyme A (Rattus norvegicus) (UniProt Q8CJF4).
T1 sequence (whole entry): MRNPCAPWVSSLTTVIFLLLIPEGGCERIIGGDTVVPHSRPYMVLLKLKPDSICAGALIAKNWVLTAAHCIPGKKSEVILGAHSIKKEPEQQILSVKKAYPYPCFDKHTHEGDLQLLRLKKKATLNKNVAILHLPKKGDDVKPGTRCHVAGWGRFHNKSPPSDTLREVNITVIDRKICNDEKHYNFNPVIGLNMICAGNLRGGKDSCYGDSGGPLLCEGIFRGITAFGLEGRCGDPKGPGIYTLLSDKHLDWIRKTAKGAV
Put plainly: Inhibition of rat granzyme A. A digest of the protocol: (§1)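 Recombinant human and rat granzyme A, incubated with inhibitor (1.0–450 μM) at 25 °C in 0.1 M Hepes, 0.01 M CaCl2, pH 7.5 (7.6% DMSO). Timed aliquots were read for residual activity on Cbz-Arg-SBzl with DTNB at 405 nm. k_obs came from ln vt/vo vs time over 5–10 points and 2–3 half-lives, two k_obs per inhibitor. DMSO controls were run.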

Assay [2] has as its target T2, Granzyme A (Homo sapiens) (UniProt P12544).
T2 sequence (whole entry): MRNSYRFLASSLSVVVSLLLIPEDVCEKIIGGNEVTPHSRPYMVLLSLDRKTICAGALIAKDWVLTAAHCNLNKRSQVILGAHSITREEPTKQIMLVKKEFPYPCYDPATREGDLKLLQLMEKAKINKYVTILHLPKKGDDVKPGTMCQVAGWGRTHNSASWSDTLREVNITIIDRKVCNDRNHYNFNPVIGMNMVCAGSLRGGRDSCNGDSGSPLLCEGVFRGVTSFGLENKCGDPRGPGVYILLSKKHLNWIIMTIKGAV
Put plainly: Inhibition of human granzyme A. A digest of the protocol:
as §1

Assay [3] concerns the target T3, Tryptase (Homo sapiens) (UniProt Q9BZJ3+Q15661+Q9NRR2). Put plainly: Inhibition of mast cell tryptase. The format is protein assay. A digest of the protocol:
(§2)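 Human lung mast cell tryptase, high-molecular-weight form, heparin-free, active sites titrated with MUGB. Incubated with inhibitor at 25 °C in 0.1 M Hepes, 10% glycerol, 10 mM heparin, pH 7.5 (7.1% DMSO). […] DMSO controls were run.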

The target in assay [4] is T4, Granzyme K (Rattus norvegicus) (UniProt P49864).
T4 sequence (whole entry): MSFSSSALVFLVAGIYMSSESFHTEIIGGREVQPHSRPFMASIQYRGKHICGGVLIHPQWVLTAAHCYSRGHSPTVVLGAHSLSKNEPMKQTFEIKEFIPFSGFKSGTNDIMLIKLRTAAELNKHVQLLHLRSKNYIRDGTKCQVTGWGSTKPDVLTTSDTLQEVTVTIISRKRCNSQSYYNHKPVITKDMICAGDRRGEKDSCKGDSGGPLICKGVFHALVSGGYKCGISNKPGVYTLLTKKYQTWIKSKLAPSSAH
Put plainly: Inhibition of rat granzyme K. A digest of the protocol:
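Native rat granzyme K, purified by size-exclusion in 1 M NaCl then MonoS cation exchange. Incubated with inhibitor (1.0–450 μM) at 25 °C in 0.1 M Hepes, 0.01 M CaCl2, pH 7.5 (7.1% DMSO). Timed aliquots were read for residual activity on Cbz-Arg-SBzl with DTNB at 405 nm. k_obs came from ln vt/vo vs time, one or two per inhibitor. For no-inhibition lines, none was seen after 25 min.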

The target in assay [5] is T5, Serine protease 1 (Bos taurus) (UniProt P00760).
T5 sequence (whole entry): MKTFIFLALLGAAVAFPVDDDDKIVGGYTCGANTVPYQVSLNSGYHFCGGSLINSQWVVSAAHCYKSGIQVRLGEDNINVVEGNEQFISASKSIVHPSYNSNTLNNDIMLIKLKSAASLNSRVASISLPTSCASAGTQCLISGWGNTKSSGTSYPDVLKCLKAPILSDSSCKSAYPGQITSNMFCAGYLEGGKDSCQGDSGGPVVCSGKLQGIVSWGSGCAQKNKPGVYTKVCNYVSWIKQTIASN
Put plainly: Inhibition of bovine trypsin. The method in brief:
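Irreversible inhibition assayed by incubation at 25 °C in 0.1 M Hepes, 0.01 M CaCl2, pH 7.5 (2% DMSO), inhibitor 1.0–450 μM. Timed aliquots were read for residual activity on Cbz-Arg-SBzl with DTNB at 410 nm. Pseudo-first-order k_obs came from ln vt/vo vs time, using 5–10 points over 2–3 half-lives, three k_obs per inhibitor. DMSO-only controls were run. For no-inhibition lines, none was seen after 25 min.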

Assay [6] deals with T3, Tryptase (Homo sapiens). Put plainly: Compound was evaluated to inhibit mast cell tryptase; No inhibition. The format is protein assay. A digest of the protocol:
as §2

Calls of active or inactive are those of the source. The rule behind the calls is not given here.

As for `N=C(N)c1ccc(C(NC(=O)/C=C/c2cccs2)P(=O)(Oc2ccccc2)Oc2ccccc2)cc1` (centres undefined), the K obs / 1 was determined as 430 M⁻¹ s⁻¹ in assay [1] and 300 M⁻¹ s⁻¹ in assay [5]. Further, the kobs/[I] (second-order inactivation rate constant) in assay [2] was 740 M⁻¹ s⁻¹; in assay [4] it was 4 M⁻¹ s⁻¹. Besides, in assay [3], the kobs/[I] (second-order inhibition rate constant) amounted to 1 M⁻¹ s⁻¹.
Consider `NC(N)c1ccc(C(NC(=O)c2ccccc2Oc2ccccc2)P(=O)(Oc2ccccc2)Oc2ccccc2)cc1` (centres undefined), for which the K obs / 1 in assay [1] came out at 340 M⁻¹ s⁻¹; in assay [5], 670 M⁻¹ s⁻¹. Further, the kobs/[I] (second-order inactivation rate constant) was 540 M⁻¹ s⁻¹ in assay [2] and 1 M⁻¹ s⁻¹ in assay [4]. The molecule further displayed a kobs/[I] (second-order inhibition rate constant) in assay [3] of 0.4 M⁻¹ s⁻¹.
For `CC(C)(C)OC(=O)N[C@H](Cc1ccccc1)C(=O)N1CCC[C@H]1C(=O)NC(c1ccc(C(N)N)cc1)P(=O)(Oc1ccccc1)Oc1ccccc1` (some centres undefined), the kobs/[I] (second-order inactivation rate constant) in assay [2] is 170 M⁻¹ s⁻¹; in assay [4], 56 M⁻¹ s⁻¹. In assay [3], the kobs/[I] (second-order inhibition rate constant) was determined as 0.4 M⁻¹ s⁻¹. This molecule had a K obs / 1 in assay [5] of 130 M⁻¹ s⁻¹.
Regarding `N=C(N)c1ccc(C(NC(=O)[C@@H]2CCCN2C(=O)OCc2ccccc2)P(=O)(Oc2ccccc2)Oc2ccccc2)cc1` (some centres undefined), the kobs/[I] (second-order inactivation rate constant) in assay [2] is 790 M⁻¹ s⁻¹; in assay [4], 34 M⁻¹ s⁻¹. Further, in assay [3], the kobs/[I] (second-order inhibition rate constant) amounted to 1.2 M⁻¹ s⁻¹. In addition, the K obs / 1 in assay [5] amounted to 910 M⁻¹ s⁻¹.
For `N=C(N)c1ccc(C(NC(=O)[C@@H]2CCCN2C(=O)c2ccccc2Oc2ccccc2)P(=O)(Oc2ccccc2)Oc2ccccc2)cc1` (some centres undefined), in that order: 610 M⁻¹ s⁻¹, 60 M⁻¹ s⁻¹, 0.9 M⁻¹ s⁻¹ and 7760 M⁻¹ s⁻¹.
As to `N=C(N)c1ccc(C(NC(=O)/C=C/c2ccccc2)P(=O)(Oc2ccccc2)Oc2ccccc2)cc1` (centres undefined), the K obs / 1 amounted to 340 M⁻¹ s⁻¹ in assay [1] and 110 M⁻¹ s⁻¹ in assay [5]. Besides, the figures for the kobs/[I] (second-order inactivation rate constant) in assay [2] and in assay [4] were 400 M⁻¹ s⁻¹ and 3 M⁻¹ s⁻¹, respectively. In assay [3], the kobs/[I] (second-order inhibition rate constant) was 0.3 M⁻¹ s⁻¹.
On to `NCCCCC(NC(=O)OCc1ccccc1)P(=O)(Oc1ccccc1)Oc1ccccc1` (centres undefined), for which the kobs/[I] (second-order inactivation rate constant) in assay [2] was determined as 1210 M⁻¹ s⁻¹; in assay [4], 23 M⁻¹ s⁻¹. Besides, the kobs/[I] (second-order inhibition rate constant) in assay [3] was 89 M⁻¹ s⁻¹. Also, the K obs / 1 in assay [5] stood at 6240 M⁻¹ s⁻¹.
As to `N=C(N)c1ccc(C(NC(=O)/C=C/c2ccco2)P(=O)(Oc2ccccc2)Oc2ccccc2)cc1` (centres undefined), the values for the K obs / 1 in assay [1] and in assay [5] were 1740 M⁻¹ s⁻¹ and 360 M⁻¹ s⁻¹, respectively. The kobs/[I] (second-order inactivation rate constant) in assay [2] stood at 1740 M⁻¹ s⁻¹; in assay [4], 32 M⁻¹ s⁻¹. The “K obs / 1” value in assay [6] is “inactive”.
Take `N=C(N)c1ccc(C(NC(=O)[C@@H]2CCCN2C(=O)CC(c2ccccc2)c2ccccc2)P(=O)(Oc2ccccc2)Oc2ccccc2)cc1` (some centres undefined): the kobs/[I] (second-order inactivation rate constant) in assay [2] came to 250 M⁻¹ s⁻¹; in assay [4], 1830 M⁻¹ s⁻¹. In addition, the “K obs / 1” value in assay [6] was “inactive”. The molecule also showed a K obs / 1 in assay [5] of 2660 M⁻¹ s⁻¹.
Regarding `C[C@H](NC(=O)[C@H]1CCCN1C(=O)OCc1ccccc1)C(=O)NC(c1ccc(C(=N)N)cc1)P(=O)(Oc1ccccc1)Oc1ccccc1` (some centres undefined), the kobs/[I] (second-order inactivation rate constant) in assay [2] worked out at 380 M⁻¹ s⁻¹; in assay [4], 5 M⁻¹ s⁻¹. In assay [3], the kobs/[I] (second-order inhibition rate constant) worked out at 1 M⁻¹ s⁻¹. This molecule also registered a K obs / 1 in assay [5] of 240 M⁻¹ s⁻¹.
The like results for `NC(N)c1ccc(C(NC(=O)[C@@H]2CCCN2C(=O)CNS(=O)(=O)Cc2ccccc2)P(=O)(Oc2ccccc2)Oc2ccccc2)cc1` (some centres undefined) were, in that order, 3650 M⁻¹ s⁻¹, 87 M⁻¹ s⁻¹, 2 M⁻¹ s⁻¹ and 37100 M⁻¹ s⁻¹.
For `CC(C)[C@H](NC(=O)OCc1ccccc1)C(=O)NC(c1ccc(C(=N)N)cc1)P(=O)(Oc1ccccc1)Oc1ccccc1` (some centres undefined), in that order: 6.7 M⁻¹ s⁻¹, 0.7 M⁻¹ s⁻¹, 21.2 M⁻¹ s⁻¹ and 41 M⁻¹ s⁻¹.
In the case of `NCCCCCC(NC(=O)OCc1ccccc1)P(=O)(Oc1ccccc1)Oc1ccccc1` (centres undefined), the values for the kobs/[I] (second-order inactivation rate constant) in assay [2] and in assay [4] were 23 M⁻¹ s⁻¹ and 1.1 M⁻¹ s⁻¹, respectively. In assay [3], this molecule returned a kobs/[I] (second-order inhibition rate constant) of 0.7 M⁻¹ s⁻¹. Moreover, the K obs / 1 in assay [5] came to 21 M⁻¹ s⁻¹.
For `C[C@H](NC(=O)[C@@H](Cc1ccccc1)NC(=O)OCc1ccccc1)C(=O)NC(c1ccc(C(N)N)cc1)P(=O)(Oc1ccccc1)Oc1ccccc1` (some centres undefined), in that order: 1770 M⁻¹ s⁻¹, 4.2 M⁻¹ s⁻¹, 4 M⁻¹ s⁻¹ and 3010 M⁻¹ s⁻¹.
For `N=C(N)c1ccc(CC(NC(=O)OCc2ccccc2)P(=O)(Oc2ccccc2)Oc2ccccc2)cc1` (centres undefined), in that order: 2750 M⁻¹ s⁻¹, 2.1 M⁻¹ s⁻¹, 17 M⁻¹ s⁻¹ and 24 M⁻¹ s⁻¹.
In the case of `C[C@H](NC(=O)OCc1ccccc1)C(=O)N[C@H](C)C(=O)N[C@@H](C)C(=O)NC(c1ccc(C(N)N)cc1)P(=O)(Oc1ccccc1)Oc1ccccc1` (some centres undefined), the K obs / 1 in assay [1] was 590 M⁻¹ s⁻¹; in assay [5] it was 1780 M⁻¹ s⁻¹. For the same molecule, the kobs/[I] (second-order inactivation rate constant) was determined as 730 M⁻¹ s⁻¹ in assay [2] and 7 M⁻¹ s⁻¹ in assay [4]. This molecule also displayed a kobs/[I] (second-order inhibition rate constant) in assay [3] of 2 M⁻¹ s⁻¹.
Turning to `C[C@H](NC(=O)[C@@H](C)NC(=O)OCc1ccccc1)C(=O)NC(c1ccc(C(=N)N)cc1)P(=O)(Oc1ccccc1)Oc1ccccc1` (some centres undefined), the K obs / 1 in assay [1] is 480 M⁻¹ s⁻¹; in assay [5], 3620 M⁻¹ s⁻¹. The figures for the kobs/[I] (second-order inactivation rate constant) in assay [2] and in assay [4] were 820 M⁻¹ s⁻¹ and 5 M⁻¹ s⁻¹, respectively. In assay [3], this molecule came in with a kobs/[I] (second-order inhibition rate constant) of 2 M⁻¹ s⁻¹.
On to `C[C@H](NC(=O)[C@@H](CC(=O)O)NC(=O)OCc1ccccc1)C(=O)NC(c1ccc(C(=N)N)cc1)P(=O)(Oc1ccccc1)Oc1ccccc1` (some centres undefined), for which the kobs/[I] (second-order inactivation rate constant) in assay [2] came to 240 M⁻¹ s⁻¹; in assay [4], 6 M⁻¹ s⁻¹. Moreover, the kobs/[I] (second-order inhibition rate constant) in assay [3] came to 0.7 M⁻¹ s⁻¹. In assay [5], this molecule came in with a K obs / 1 of 2550 M⁻¹ s⁻¹.
The like results for `N=C(N)c1ccc(C(NC(=O)CCC(=O)O)P(=O)(Oc2ccccc2)Oc2ccccc2)cc1` (centres undefined) were, in that order, 857 M⁻¹ s⁻¹, 0.3 M⁻¹ s⁻¹, 0.2 M⁻¹ s⁻¹ and 45 M⁻¹ s⁻¹.
The like results for `N=C(N)c1ccc(C(NC(=O)[C@@H]2CCCN2C(=O)CCc2ccccc2)P(=O)(Oc2ccccc2)Oc2ccccc2)cc1` (some centres undefined) were, in that order, 1510 M⁻¹ s⁻¹, 50 M⁻¹ s⁻¹, 0.4 M⁻¹ s⁻¹ and 1520 M⁻¹ s⁻¹.
`C[C@@H](O)[C@H](NC(=O)OCc1ccccc1)C(=O)NC(c1ccc(C(=N)N)cc1)P(=O)(Oc1ccccc1)Oc1ccccc1` (some centres undefined): the values for the kobs/[I] (second-order inactivation rate constant) in assay [2] and in assay [4] were 2220 M⁻¹ s⁻¹ and 3 M⁻¹ s⁻¹, respectively. In addition, the “K obs / 1” value in assay [6] is “inactive”. The same molecule displayed a K obs / 1 in assay [5] of 97 M⁻¹ s⁻¹.
Regarding `C[C@H](NC(=O)[C@@H](C)NC(=O)CCC(=O)O)C(=O)NC(c1ccc(C(=N)N)cc1)P(=O)(Oc1ccccc1)Oc1ccccc1` (some centres undefined), the kobs/[I] (second-order inactivation rate constant) in assay [2] stood at 260 M⁻¹ s⁻¹; in assay [4], 0.3 M⁻¹ s⁻¹. The molecule also yielded a kobs/[I] (second-order inhibition rate constant) in assay [3] of 0.7 M⁻¹ s⁻¹. Also, in assay [5], the K obs / 1 came out at 640 M⁻¹ s⁻¹.
